Assay results: ChEMBL document CHEMBL4622842, “Optimization and biological evaluation of imidazopyridine derivatives as a novel scaffold for γ-secretase modulators with oral efficacy against cognitive deficits in Alzheimer's disease model mice” (Bioorg Med Chem, 2020)
The source made the active and inactive calls. The rule behind the calls is not given here.

How the values were obtained:
[1] = target: Gamma-secretase; test: Inhibition of gamma-secretase in human SK-N-BE cells assessed as decrease in amyloid beta 42 production treated for 6 hrs by ELISA; format: cell-based
Method in brief: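 SK-N-BE(2) human neuroblastoma cells grown in RPMI1640 with 10% FBS and penicillin/streptomycin, plated in 96-well plates overnight, then exposed to a range of drug concentrations in 0.5% DMSO for 6 h. Medium Aβ1-42 was measured by sandwich ELISA (44A3 capture, biotin-82E1 detection, streptavidin-HRP, TMB). Total Aβ was measured by ELISA kit. Mean of two wells.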

[2] = tested on: Rattus norvegicus; test: Reduction in amyloid beta 42 production in Sprague-Dawley rat plasma at 30 mg/kg, po measured after 3 to 4 hrs by ELISA relative to control; format: functional
Method in brief: (§1)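 Nonfasted 6-week-old male SD rats (n = 4 or 5) given a single oral dose of 10 or 30 mg/kg in 0.5% (w/v) methylcellulose. Blood and brain were taken under isoflurane 3 h post-dose (4 h for some entries). Hippocampus was sonicated in 10 volumes of TBS pH 7.4 with protease inhibitors and spun at 100,000g, 4 °C, 1 h. Aβx-42 in supernatant and plasma measured by ELISA; Student's t-test vs vehicle.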

[3] = tested on: Rattus norvegicus; test: Reduction in amyloid beta 42 production in Sprague-Dawley rat brain at 30 mg/kg, po measured after 3 to 4 hrs by ELISA relative to control; format: functional; method in brief: as §1
[4] = Intrinsic clearance in rat liver microsomes at 0.2 uM incubated upto 45 mins by LC/MS-MS analysis; format: ADME, Microsome; conditions: for CLint scaled at 0.2 µM: liver microsomes
Method in brief: (§2)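 Test compound at 0.2 μM incubated at 37 °C with pooled rat or mouse liver microsomes (0.2 mg protein/mL), 1 mM NADPH and 0.1 mM EDTA in 100 mM Na+-K+ phosphate, pH 7.4. Samples taken at 0, 15, 30 and 45 min; compound/internal-standard peak areas measured by LC-MS/MS to calculate CLint (mL/min/kg). Mean of duplicate experiments.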

[5] = Drug concentration in brain of Sprague-Dawley rat at 10 mg/kg, po measured after 3 hrs by LC/MS-MS analysis; format: ADME, organism-based; conditions: in vivo
Method in brief: (§3)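 Nonfasted 6-week-old male SD rats (n = 2 or 3) received a single oral dose of 10 or 30 mg/kg as a suspension in 0.5% (w/v) methylcellulose. Plasma and brain were sampled 3 h post-dose, proteins were precipitated with acetonitrile, and drug was quantified by LC-MS/MS. Values are the mean of two or three rats. The brain/plasma ratio was taken from these concentrations.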

[6] = Drug concentration in plasma of Sprague-Dawley rat at 30 mg/kg, po measured after 3 hrs by LC/MS-MS analysis; format: ADME, organism-based; method in brief: as §3
[7] = Drug concentration in plasma of Sprague-Dawley rat at 10 mg/kg, po measured after 3 hrs by LC/MS-MS analysis; format: ADME, organism-based; method in brief: as §3
[8] = target: Cytochrome P450 2D6 (Homo sapiens, UniProt P10635); test: Inhibition of human recombinant CYP2D6 assessed as reduction in metabolite formation using AMMC as substrate incubated for 20 mins by fluorescence assay; format: ADME
Sequence of Cytochrome P450 2D6 (P10635 whole entry): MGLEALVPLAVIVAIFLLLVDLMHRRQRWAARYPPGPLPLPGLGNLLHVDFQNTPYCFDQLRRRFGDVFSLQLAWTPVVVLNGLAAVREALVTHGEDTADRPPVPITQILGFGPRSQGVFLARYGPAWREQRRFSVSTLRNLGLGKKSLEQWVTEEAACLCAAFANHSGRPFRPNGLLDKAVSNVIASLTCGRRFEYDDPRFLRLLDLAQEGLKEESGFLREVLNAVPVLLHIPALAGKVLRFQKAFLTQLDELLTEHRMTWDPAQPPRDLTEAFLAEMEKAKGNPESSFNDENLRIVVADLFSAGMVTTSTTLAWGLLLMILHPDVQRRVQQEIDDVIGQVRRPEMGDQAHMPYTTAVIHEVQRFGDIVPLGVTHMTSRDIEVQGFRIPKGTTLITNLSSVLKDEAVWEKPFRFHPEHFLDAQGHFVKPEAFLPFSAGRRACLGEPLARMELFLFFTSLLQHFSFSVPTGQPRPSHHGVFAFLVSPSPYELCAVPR
Method in brief: (§4)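 Recombinant human CYP with co-factors, fluorogenic substrate, potassium phosphate buffer pH 7.4 and test compound at 0.31–20 μM, incubated at 37 °C. Substrates and incubation times: CYP1A2, 5 μM CEC, 20 min; CYP2C9, 75 μM MFC, 30 min; CYP2C19, 25 μM CEC, 20 min; CYP2D6, AMMC, 20 min. Stopped with Tris base/acetonitrile; metabolite read by fluorescence. IC50 is the mean of duplicates.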

[9] = tested on: Rattus norvegicus; test: Reduction in amyloid beta 42 production in Sprague-Dawley rat brain at 10 mg/kg, po measured after 3 to 4 hrs by ELISA relative to control; format: functional; method in brief: as §1
[10] = tested on: Rattus norvegicus; test: Reduction in amyloid beta 42 production in Sprague-Dawley rat plasma at 10 mg/kg, po measured after 3 to 4 hrs by ELISA relative to control; format: functional; method in brief: as §1
[11] = Ratio of drug concentration in brain to blood of Sprague-Dawley rat at 10 mg/kg, po measured after 3 hrs by LC/MS-MS analysis; format: ADME, organism-based; conditions: brain and blood; method in brief: as §3
[12] = Ratio of drug concentration in plasma of Sprague-Dawley rat at 30 mg/kg, po to IC50 of gamma-secretase in human SK-N-BE cells; format: ADME, organism-based; conditions: in vivo
[13] = Drug concentration in brain of Sprague-Dawley rat at 30 mg/kg, po measured after 3 hrs by LC/MS-MS analysis; format: ADME, organism-based; conditions: in vivo; method in brief: as §3
[14] = target: Cytochrome P450 2C19 (Homo sapiens, UniProt P33261); test: Inhibition of human recombinant CYP2C19 assessed as reduction in metabolite formation using CEC as substrate incubated for 20 mins by fluorescence assay; format: ADME; method in brief: as §4
Sequence of Cytochrome P450 2C19 (P33261 whole entry): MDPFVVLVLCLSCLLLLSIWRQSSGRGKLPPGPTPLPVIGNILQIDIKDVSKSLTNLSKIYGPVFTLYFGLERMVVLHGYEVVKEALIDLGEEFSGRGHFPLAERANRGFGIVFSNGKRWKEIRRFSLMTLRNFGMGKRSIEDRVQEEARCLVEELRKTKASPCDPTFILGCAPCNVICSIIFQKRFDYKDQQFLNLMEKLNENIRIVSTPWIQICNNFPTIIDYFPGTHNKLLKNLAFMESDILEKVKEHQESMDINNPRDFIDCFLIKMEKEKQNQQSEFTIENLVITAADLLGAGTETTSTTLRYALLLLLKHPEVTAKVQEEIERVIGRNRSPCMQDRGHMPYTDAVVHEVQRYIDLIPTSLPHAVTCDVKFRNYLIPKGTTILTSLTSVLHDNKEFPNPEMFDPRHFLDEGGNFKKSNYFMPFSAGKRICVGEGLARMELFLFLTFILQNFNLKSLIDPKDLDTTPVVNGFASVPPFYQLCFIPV

[15] = target: T1, CYP3A4 (Homo sapiens, UniProt P08684); test: Inhibition of CYP3A4 in human liver microsome assessed as enzyme residual activity pre-incubated for 0 min followed by midazolam addition incubated for 20 mins by LC-MS/MS analysis relative to control; format: ADME; conditions: liver microsomes, probe midazolam, read-out: INH
T1 sequence (P08684 whole entry): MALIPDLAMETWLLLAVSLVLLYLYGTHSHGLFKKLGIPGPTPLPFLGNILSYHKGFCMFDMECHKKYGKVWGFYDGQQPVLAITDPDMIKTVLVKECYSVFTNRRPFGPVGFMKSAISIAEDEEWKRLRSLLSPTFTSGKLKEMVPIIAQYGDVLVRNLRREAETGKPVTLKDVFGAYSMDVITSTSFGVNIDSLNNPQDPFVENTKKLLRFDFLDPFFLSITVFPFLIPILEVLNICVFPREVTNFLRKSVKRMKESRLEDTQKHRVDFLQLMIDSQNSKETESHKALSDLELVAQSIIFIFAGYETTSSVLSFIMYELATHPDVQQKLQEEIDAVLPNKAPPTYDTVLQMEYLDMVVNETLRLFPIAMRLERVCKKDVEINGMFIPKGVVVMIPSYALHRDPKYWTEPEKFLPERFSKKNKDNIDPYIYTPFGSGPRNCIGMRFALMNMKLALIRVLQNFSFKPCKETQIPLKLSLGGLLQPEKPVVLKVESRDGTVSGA
Method in brief: (§5)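 Human liver microsomes at 0.1 mg protein/mL with 1 mM NADPH, 0.1 mM EDTA, 100 mM Na+-K+ phosphate pH 7.4 and 5 μM test compound, preincubated 0 or 30 min at 37 °C. Started with 1.5 μM midazolam, run 20 min, stopped with 80% acetonitrile containing internal standard. Peak-area ratios with compound vs without gave residual activity; mean of duplicates.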

[16] = Ratio of drug concentration in plasma of Sprague-Dawley rat at 10 mg/kg, po to IC50 of gamma-secretase in human SK-N-BE cells; format: ADME, organism-based; conditions: in vivo
[17] = target: T2, Cytochrome P450 1A2 (Homo sapiens, UniProt P05177); test: Inhibition of human recombinant CYP1A2 assessed as reduction in metabolite formation using CEC as substrate incubated for 20 mins by fluorescence assay; format: ADME; method in brief: as §4
T2 sequence (P05177 whole entry): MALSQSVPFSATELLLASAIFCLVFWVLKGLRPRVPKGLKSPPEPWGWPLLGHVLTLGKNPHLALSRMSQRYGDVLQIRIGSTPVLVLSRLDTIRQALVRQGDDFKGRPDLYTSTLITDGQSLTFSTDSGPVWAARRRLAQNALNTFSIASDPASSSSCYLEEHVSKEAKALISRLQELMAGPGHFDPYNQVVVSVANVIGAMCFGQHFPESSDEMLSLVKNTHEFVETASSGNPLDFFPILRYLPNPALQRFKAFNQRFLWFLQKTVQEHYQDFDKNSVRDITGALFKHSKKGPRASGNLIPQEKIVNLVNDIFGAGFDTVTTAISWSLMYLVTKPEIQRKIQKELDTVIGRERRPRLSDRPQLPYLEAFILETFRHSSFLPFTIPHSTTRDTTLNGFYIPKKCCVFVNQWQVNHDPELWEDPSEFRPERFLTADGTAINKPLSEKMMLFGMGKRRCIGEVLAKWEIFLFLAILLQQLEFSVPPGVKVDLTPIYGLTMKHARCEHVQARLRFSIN

[18] = target: Cytochrome P450 2C9 (Homo sapiens, UniProt P11712); test: Inhibition of human recombinant CYP2C9 assessed as reduction in metabolite formation using MFC as substrate incubated for 30 mins by fluorescence assay; format: ADME; method in brief: as §4
Sequence of Cytochrome P450 2C9 (P11712 whole entry): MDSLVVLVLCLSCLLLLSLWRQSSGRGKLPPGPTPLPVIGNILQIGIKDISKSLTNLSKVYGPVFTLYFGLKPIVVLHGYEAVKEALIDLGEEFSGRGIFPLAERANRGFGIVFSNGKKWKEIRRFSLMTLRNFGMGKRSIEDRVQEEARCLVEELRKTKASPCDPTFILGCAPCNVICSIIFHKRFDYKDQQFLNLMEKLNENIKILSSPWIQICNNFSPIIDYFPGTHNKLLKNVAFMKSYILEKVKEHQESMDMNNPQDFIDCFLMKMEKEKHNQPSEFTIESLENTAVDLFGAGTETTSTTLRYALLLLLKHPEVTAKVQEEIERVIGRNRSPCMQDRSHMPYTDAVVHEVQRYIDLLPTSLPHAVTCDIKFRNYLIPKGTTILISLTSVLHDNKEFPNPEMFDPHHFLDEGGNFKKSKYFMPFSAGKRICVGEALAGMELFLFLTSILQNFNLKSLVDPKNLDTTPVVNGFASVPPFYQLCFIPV

[19] = Ratio of drug concentration in brain to blood of Sprague-Dawley rat at 30 mg/kg, po measured after 3 hrs by LC/MS-MS analysis; format: ADME, organism-based; conditions: brain and blood; method in brief: as §3
[20] = target: T1, CYP3A4; test: Inhibition of CYP3A4 in human liver microsome assessed as enzyme residual activity pre-incubated for 30 min followed by midazolam addition incubated for 20 mins by LC-MS/MS analysis relative to control; format: ADME; conditions: liver microsomes, probe midazolam, read-out: INH; method in brief: as §5
[21] = Ratio of drug concentration in brain of Sprague-Dawley rat at 10 mg/kg, po to IC50 of gamma-secretase in human SK-N-BE cells; format: ADME, organism-based; conditions: in vivo
[22] = tested on: Mus musculus; test: Antialzheimer activity in transgenic Tg2576 mouse assessed as improvement of spatial memory impairment at 2 and 6 mg/kg, po administered daily for 8 weeks measured after 3 hrs on day 8 by Y-maze test; format: functional, organism-based; conditions: in the assay text read “8 days” for “8 weeks”
Method in brief: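 Female Tg2576 mice, 6 months old, nonfasted (n = 5 or 6), dosed orally once daily for 8 days at 0.6, 2.0, 6.0 or 20 mg/kg as a suspension in 0.5% methyl cellulose. Three hours after the day-8 dose, each mouse started at the end of one arm of a three-arm Y-maze and explored freely for 8 min. Spontaneous alternation was scored; animals with <10 total arm entries were excluded. Student's t-test vs vehicle.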

[23] = Ratio of drug concentration in brain of Sprague-Dawley rat at 30 mg/kg, po to IC50 of gamma-secretase in human SK-N-BE cells; format: ADME, organism-based; conditions: in vivo
[24] = Intrinsic clearance in mouse liver microsomes at 0.2 uM incubated upto 45 mins by LC/MS-MS analysis; format: ADME, Microsome; method in brief: as §2

Compound | IC50 [1] | inhibition in vivo at 30 mg/kg [2] | inhibition in vivo at 30 mg/kg [3] | CLint scaled at 0.2 µM [4] | further results
CCN1Cc2cc(-c3c(C)nc4c(OCc5ccc(-c6ccc(F)cc6)cc5)cccn34)ccc2C1=O | 92 nM | 59% | 10% | 345 mL/min/kg | –
CNC(=O)c1ccc(-c2c(C)nc3c(OCc4ccc(-c5ccc(F)cc5)cc4F)cccn23)cn1.Cl | 29 nM | 77% | 42% | 115 mL/min/kg | Ct [5]: 1.5 nmol/g; concentration at 3 h [6]: 16 µM; concentration at 3 h [7]: 5.7 µM; IC50 [8]: > 10000 nM; inhibition in vivo at 10 mg/kg [9]: 23%; inhibition in vivo at 10 mg/kg [10]: 63%; Kp at 3 h [11]: 0.27; Ratio [12]: 561; Ct [13]: 3.5 nmol/g; IC50 [14]: > 10000 nM; activity at 20 min [15]: 109%; Ratio [16]: 196; IC50 [17]: > 10000 nM; IC50 [18]: > 10000 nM; Kp at 3 h [19]: 0.23; activity at 20 min [20]: 104%; Ratio [21]: 51; Activity [22]: Active; Ratio [23]: 121
CCNC(=O)c1ccc(-c2c(C)nc3c(OCc4ccc(-c5ccc(C(F)(F)F)cc5)cc4)cccn23)cn1.Cl | 210 nM | 40% | 4% | – | CLH ([4]; microsomes, 0.75 h, 0.2 µM): Stable
CNC(=O)c1ccc(-c2c(C)nc3c(OCc4ccc(-c5ccc(F)cc5)cc4)cccn23)cn1.Cl | 37 nM | 68% | 40% | 147 mL/min/kg | concentration at 3 h [6]: 17 µM; Ratio [12]: 446; Ct [13]: 7.1 nmol/g; Kp at 3 h [19]: 0.44; Ratio [23]: 193
CCNC(=O)c1ccc(-c2c(C)nc3c(OCc4ccc(-c5ccccc5F)cc4)cccn23)cn1 | 220 nM | – | – | > 1000 mL/min/kg | –
CCn1[nH]c2cc(-c3c(C)nc4c(OCc5ccc(-c6ccc(F)cc6)cc5)cccn34)ccc2c1=O | 390 nM | – | – | – | –
CCn1c(=O)c2ccc(-c3c(C)nc4c(OCc5ccc(-c6ccc(F)cc6)cc5)cccn34)cc2n1C | > 2000 nM | – | – | – | –
CCNC(=O)c1ccc(-c2c(C)nc3c(OCc4ccc(-c5ccccc5C(F)(F)F)cc4)cccn23)cn1 | 180 nM | – | – | 790 mL/min/kg | –
Cc1nc2c(OCc3ccc(-c4ccc(F)cc4)cc3)cccn2c1-c1ccc2c(=O)n(C)oc2c1.Cl | 69 nM | 81% | 29% | 167 mL/min/kg | concentration at 3 h [6]: 21 µM; Ratio [12]: 304; Ct [13]: 5.6 nmol/g; Kp at 3 h [19]: 0.27; Ratio [23]: 81
CCNC(=O)c1ccc(-c2c(C)nc3c(OCc4ccc(-c5cccc(F)c5)cc4)cccn23)cn1 | 99 nM | 42% | 22% | 307 mL/min/kg | –
CCNC(=O)c1ccc(-c2c(C)nc3c(OCc4ccc(-c5ccccc5)cc4)cccn23)cn1.Cl | – | 28% | 13% | 835 mL/min/kg | concentration at 3 h [6]: 6.8 µM; Ratio [12]: 75; Ct [13]: 2.1 nmol/g; CLint scaled at 0.2 µM [24]: 227 mL/min/kg; Kp at 3 h [19]: 0.3; Ratio [23]: 23
CCn1oc2cc(-c3c(C)nc4c(OCc5ccc(-c6ccc(F)cc6)cc5)cccn34)ccc2c1=O | 90 nM | 63% | 20% | 214 mL/min/kg | –
CCNC(=O)c1ccc(-c2c(C)nc3c(OCc4ccc(-c5ccc(F)cc5)cc4)cccn23)cn1 | 75 nM | 43% | 22% | 221 mL/min/kg | –
CCNC(=O)c1ccc(-c2c(C)nc3c(OCc4ccc(-c5cccc(C(F)(F)F)c5)cc4)cccn23)cn1 | 61 nM | 62% | 15% | 38 mL/min/kg | –
CCn1sc2cc(-c3c(C)nc4c(OCc5ccc(-c6ccc(F)cc6)cc5)cccn34)ccc2c1=O | > 2000 nM | – | – | – | –
